Activity calls are given as the source filed them.
Tests used:
[1] = system: MDA-MB-435; assay: Growth inhibition of human MDA-MB-435 cells expressing v-Src at 100 uM after 4 days by trypan blue exclusion assay; type: functional, cell-based
[2] = system: MDA-MB-231; assay: Antitumor activity against human MDA-MB-231 cells expressing active Stat3 xenografted in mouse at 5 mg/kg, iv for every 3 days for 2 weeks; type: functional, organism-based; set-up: dose 5 mg/kg
Outline: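 Female athymic nude mice (six weeks old) received 5 × 10^6 MDA-MB-231 cells s.c. in the left flank in PBS. Once tumors reached 3 mm diameter (5–10 days), animals were stratified to equal mean tumor size and dosed i.v. at 5 mg/kg every 2 or 3 days for 2 weeks against vehicle. Tumors were measured every 2–3 days.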

[3] = system: MDA-MB-231; assay: Induction of apoptosis in mock pcDNA3 transfected human MDA-MB-231 cells at 100 uM after 24 hrs; type: functional
Outline: (§1)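 Cells were transfected with Stat3C or the Stat3 SH2 domain, mock-transfected, or left untransfected. After 24 h they received 100 μM compound or 0.05% DMSO for a further 24 h. Annexin V binding with flow cytometry gave percent apoptosis.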

[4] = system: NIH3T3; assay: Inhibition of v-Src mediated Stat3-independent pLucSRE luciferase […] induction in mouse NIH3T3 cells at 100 uM after 24 hrs; type: functional, cell-based
Outline: (§2)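 NIH 3T3 fibroblasts were cotransfected with a v-Src plasmid and either the Stat3-dependent pLucTKS3 or the Stat3-independent pLucSRE reporter. At 24 h post-transfection, cells got 100 μM compound or 0.05% DMSO for another 24 h. Luciferase was read in cytosolic extracts.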

[5] = system: MDA-MB-435; assay: Inhibition of Stat3 activation in human MDA-MB-435 cells at 100 uM after 24 hrs; type: functional, cell-based
Outline: (§3)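 Cells with constitutively active Stat3 were treated with compound or 0.05% DMSO (up to 24 h). Nuclear extracts were then assayed for Stat3 DNA binding by EMSA with 32P-labeled hSIE probe.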

[6] = system: MDA-MB-231; assay: Growth inhibition of human […] at 100 uM after 4 days by trypan blue exclusion assay; type: functional, cell-based
[7] = system: MDA-MB-435; assay: Induction of apoptosis in human MDA-MB-435 cells expressing active Stat3 at 30 to 100 uM after 48 hrs; type: functional, cell-based
Outline: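 Proliferating cells were exposed to compound or 0.05% DMSO for 48 h, then detached. Percent apoptosis was quantified by annexin V binding and flow cytometry.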

[8] = system: NIH3T3; assay: Reduction of survivin gene expression in v-Src transfected mouse NIH3T3 cells at 100 uM after 48 hrs; type: functional, cell-based
[9] = system: MDA-MB-231; assay: Reduction of Bcl-xL gene expression in human MDA-MB-231 cells at 100 uM after 48 hrs; type: functional, cell-based
[10] = system: MDA-MB-231; assay: Induction of apoptosis in human MDA-MB-231 cells at 100 uM after 24 hrs; type: functional; outline: as §1
[11] = system: NIH3T3; assay: Reduction of Bcl-xL gene expression in v-Src transfected mouse NIH3T3 cells at 100 uM after 48 hrs; type: functional, cell-based
[12] = system: NIH3T3; assay: Reduction of pTyr-705 Stat3 level in v-Src expressing mouse NIH3T3 cells at 100 uM after 24 hrs; type: functional, cell-based
[13] = system: NIH3T3; assay: Growth inhibition of mouse NIH3T3 cells expressing v-Src at 100 uM for every 3 days by soft-agar colony-formation assay; type: functional, cell-based
Outline: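 Soft-agar colony formation in six-well dishes. Compound in medium was added from 1 day after seeding and re-added every 3 days until large colonies appeared. Untreated wells served as control.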

[14] = system: MDA-MB-231; assay: Reduction of apoptosis in Stat3 transfected human MDA-MB-231 cells at 100 uM after 24 hrs; type: functional, cell-based
[15] = system: NIH3T3; assay: Growth inhibition of mouse NIH3T3 cells expressing v-Src at 100 uM after 4 days by trypan blue exclusion assay; type: functional, cell-based
[16] = system: MDA-MB-231; assay: Induction of apoptosis in Stat3C transfected human MDA-MB-231 cells at 100 uM after 24 hrs; type: functional, cell-based; outline: as §1
[17] = system: MDA-MB-435; assay: Cytotoxicity against human MDA-MB-435 cells expressing constitutively active Stat3 at >300 uM
[18] = system: NIH3T3; assay: Inhibition of Stat3 activation in v-Src expressing mouse NIH3T3 cells at 100 uM; type: functional, cell-based; conditions: TDE = time-dependent effect; outline: as §3
[19] = system: MDA-MB-231; assay: Inhibition of Stat3 activation in human MDA-MB-231 cells at 100 uM after 24 hrs; type: functional, cell-based; outline: as §3
[20] = system: MDA-MB-231; assay: Induction of apoptosis in Stat3 SH2 domain transfected human MDA-MB-231 cells at 100 uM after 24 hrs; type: functional, cell-based; outline: as §1
[21] = system: MDA-MB-468; assay: Growth inhibition of human […] at 100 uM after 4 days by trypan blue exclusion assay; type: functional, cell-based
[22] = system: MDA-MB-231; assay: Reduction of survivin gene expression in human MDA-MB-231 cells at 100 uM after 48 hrs; type: functional, cell-based
[23] = system: MDA-MB-468; assay: Inhibition of Stat3 activation in human MDA-MB-468 cells at 100 uM after 24 hrs; type: functional, cell-based; outline: as §3
[24] = system: NIH3T3; assay: Inhibition of Stat3-dependent pLucTKS3 luciferase […] induction in v-Src oncoprotein expressing mouse NIH3T3 cells co-transfected with pLucTKS3 at 100 uM after 24 hrs; type: functional, cell-based; outline: as §2
[25] = system: MDA-MB-231; assay: Reduction of cyclin D1 gene expression in human MDA-MB-231 cells at 100 uM after 48 hrs; type: functional, cell-based
[26] = system: NIH3T3; assay: Reduction of cyclin D1 gene expression in v-Src transfected mouse NIH3T3 cells at 100 uM after 48 hrs; type: functional, cell-based

Measured: Activity

Cc1ccc(S(=O)(=O)OCC(=O)Nc2ccc(C(=O)O)c(O)c2)cc1
50%: [3] | [10]
inactive: [4]
active: [1] | [2] | [5] | [6] | [7] | [8] | [9] | [11] | [12] | [13] | [14] | [15] | [16] | [17] Toxic | [18] tde | [19] | [20] | [21] | [22] | [23] | [24] Dose-dependent effect | [25] | [26]

Reference: ChEMBL document CHEMBL1156461, “Selective chemical probe inhibitor of Stat3, identified through structure-based virtual screening, induces antitumor activity” (Proc Natl Acad Sci U S A, 2007)
